Screening data as filed in PubChem BioAssay.
MsrA inhibitor: inhibits bovine methionine sulfoxide reductase A; purified bovine MsrA, absorbance read-out; inhibition, % at 15.5 µM; 360,000 tested, 0.75% active; in the data active = inhibition above about 4.5%
SKN-1 inh: inhibitors of C. elegans SKN-1; C. elegans VP596 Pgst-4::GFP/RFP ratio, acrylamide-induced, 24 h; inhibition, % at 21.8 µM; 360,000 tested, 0.49% active; AID 624304;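 active = interference check ratio from 0.5 to 1.5 plus GFP to RFP signal ratio inhibition reaching or exceeding a fixed threshold, cut at about 30% in these data, passing the limit was not always enough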
MIN6 prolif-1: inducers of beta-cell replication in MIN6 cells. AID 2380. 330,000 tested, 0.29% active. proliferation, % at 10 µM. MIN6 cells proliferation, ATPlite luminescence, 48 h; cells starved in 0.2% serum; 100% = growth in 10% serum;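 active = compounds whose signal lies at least 3.5 SD above the mean of all wells on their plate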
bovine MsrA act: activates bovine MsrA enzyme; AID 602163; 360,000 tested, 0.3% active; purified bovine MsrA, absorbance read-out; activation, % at 10.6 µM; in the data active = activation above about 7.5%
DAGLB inh: blocks human DAGLB lipase activity; Q8NCG7; HEK293T DAGLB membrane lysate, EnzChek fluorogenic substrate; inhibition, % at 5.17 µM; 340,000 tested, 0.059% active; AID 504411; in the data active = inhibition above about 34%
Target sequence (Q8NCG7 whole entry, looked up): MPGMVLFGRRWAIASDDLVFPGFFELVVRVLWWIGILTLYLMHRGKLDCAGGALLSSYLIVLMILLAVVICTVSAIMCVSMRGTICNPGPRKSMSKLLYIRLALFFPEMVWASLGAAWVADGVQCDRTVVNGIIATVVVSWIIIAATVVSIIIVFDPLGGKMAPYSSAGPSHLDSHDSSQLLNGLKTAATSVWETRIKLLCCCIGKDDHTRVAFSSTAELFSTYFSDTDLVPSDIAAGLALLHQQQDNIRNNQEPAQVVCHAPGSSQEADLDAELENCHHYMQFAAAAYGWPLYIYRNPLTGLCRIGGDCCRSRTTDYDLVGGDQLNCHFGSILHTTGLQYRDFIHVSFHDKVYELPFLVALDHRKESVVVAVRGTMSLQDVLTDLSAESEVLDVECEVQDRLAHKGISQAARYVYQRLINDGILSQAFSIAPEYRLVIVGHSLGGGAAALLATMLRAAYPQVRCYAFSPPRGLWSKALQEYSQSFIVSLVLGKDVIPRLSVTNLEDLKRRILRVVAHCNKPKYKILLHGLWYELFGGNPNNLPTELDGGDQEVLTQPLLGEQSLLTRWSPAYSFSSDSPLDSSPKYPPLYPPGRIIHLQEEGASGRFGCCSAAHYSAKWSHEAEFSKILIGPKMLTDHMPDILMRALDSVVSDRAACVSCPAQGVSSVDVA
MT1-MMP act inh: MT1-MMP (human) activation inhibition; P50281; HT1080 RFP-PRO-GFP cells, GFP/RFP ratio fluorescence, overnight; percent of plate control window, DMSO zero; GFP/RFP ratio change, % at 20 µM; 360,000 tested, 0.061% active; AID 651647;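 active = GFP/RFP ratio change of at least 30% with cell ATP level not reduced by more than half and red fluorescence within 50% of control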
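Compound: 20 µM single dose, 1% DMSO / System: HT1080 RFP-PRO-GFP cells / Controls: DMSO and RFP-L50D-GFP cell wells / Read-out basis: GFP/RFP fluorescence ratio / Schedule: overnight compound exposure at 37 °C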
MIN6 prolif-2: confirmation of inducers of beta-cell replication in MIN6 cells; shares compounds with MIN6 prolif-1; MIN6 beta-cell proliferation, ATPlite luminescence, 48 h; cells kept in 0.2% serum; scaled between 0.2% and 10% serum; proliferation increase, % at 50 µM; 920 tested, under 10 active;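 active = proliferation increase above 40% at any of the four tested concentrations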
Numbers stand for hits; i = inactive; nt = no result shown. Sampled rows, rich in hits. Any-hit rate of the full collection: about 1.8%.

SMILES	MsrA inhibitor	SKN-1 inh	MIN6 prolif-1	bovine MsrA act	DAGLB inh	MT1-MMP act inh	MIN6 prolif-2
O=C(CSc1n[nH]c(=O)n1-c1ccc2c(c1)OCCO2)Nc1ccccc1	i	i	4.9	i	i	i	i
Cc1cccc(-c2n[nH]c(=S)n2Cc2ccccc2)c1	i	i	6.3	i	i	nt	i
CCn1c(=O)c2cc(C(=O)N(C)c3ccc(OC)cc3OC)sc2c2ccccc21	i	i	6.7	i	i	i	i
CN(CC(=O)Nc1c(Cl)cccc1Cl)C(=O)c1ccccc1-c1nc2ccccc2s1	i	i	13	i	i	i	i
Cc1cc(OC(C)C(=O)NCc2ccccn2)c2c(C)cc(=O)oc2c1 (stereo not drawn)	i	i	i	i	i	i	nt
Cc1cc(C)n2c(SCc3ccc(Br)cc3)nnc2n1	i	i	i	i	nt	i	nt
CC1CCN(C(=O)CCc2ccc(S(=O)(=O)NC(C)(C)C)cc2)CC1	i	i	7.5	i	i	i	i
C=CCN1C[C@H](COC(=O)CSc2ccccc2)Oc2cccc(F)c2S1(=O)=O	i	nt	nt	nt	nt	nt	nt
O=C1NC(c2ccc(Br)cc2)Oc2ccccc21 (stereo not drawn)	i	i	6.4	i	i	i	i
O=C(CCC(=O)N/N=C/c1ccc(Br)s1)NCc1ccccc1	i	i	i	i	i	i	nt
CC1(C)CC(=O)C=C(c2ccccc2-c2cccc(C(N)=O)c2)C1=O	i	nt	nt	nt	nt	nt	nt
CC(C)c1nc(CN2CCCCC2)cc(=O)[nH]1	i	i	8.9	i	nt	i	i
COc1cc(/C=N/NS(=O)(=O)c2ccc3ccccc3c2)ccc1OCCN1CCOCC1	i	i	0.0	i	i	i	i
O=C(NCCCc1ccccc1)c1ccc(Br)o1	i	i	i	i	i	i	nt
CNc1ccccc1C(C)(C)c1cc(-c2cc(C)cc(C)c2)no1	i	i	i	i	i	i	nt
COc1cc2c(cc1OC)C(Nn1cnnc1)=NC1(CCCC1)C2	i	i	5.2	i	i	i	i
CN(C)C(/C=C/Nc1cccc([N+](=O)[O-])c1)=C(C#N)C#N	i	i	8.1	i	i	i	i
COc1ccc(C2CC(=O)C(c3ccccc3)=CN2Cc2ccccc2)cc1 (stereo not drawn)	i	nt	nt	nt	nt	nt	nt
CCOc1ccccc1CNC(=O)CNC(=O)c1cccs1	nt	i	17	i	i	i	i
COc1ccc(CNC/C=C/c2ccccc2)cc1	i	i	7.6	i	i	i	i
Nc1[nH]c(C(=O)c2ccccc2)c(-c2ccccc2C(F)(F)F)c1C(=O)NCCc1cccs1	i	i	nt	i	nt	i	nt
O=C(/C=C/c1ccco1)NCc1ccccn1	i	i	9.4	i	i	i	i
COc1ccc(/C=N/NC(=O)c2ccc(COc3ccccc3Cl)o2)c(OC)c1C	i	i	i	i	i	i	nt
CCCC1(C(=O)OC)NC(c2ccc(OC)c(OC)c2)C2C(=O)N(c3cccc(C(C)=O)c3)C(=O)C21 (stereo not drawn)	i	i	i	i	i	i	nt
COc1cc(NC(=O)CN(c2ccc(C)cc2)S(=O)(=O)c2c(C)nn(C)c2C)cc(OC)c1	i	i	10	i	i	i	i
SMILES	MsrA inhibitor	SKN-1 inh	MIN6 prolif-1	bovine MsrA act	DAGLB inh	MT1-MMP act inh	MIN6 prolif-2
COC(=O)[C@]12C[C@H](CC(=O)NCC34CC5CC(CC(C5)C3)C4)C(=O)N(CCC3=CCCCC3)C1=C[C@H](C(C)(C)C)O[C@@H]2C	i	nt	nt	nt	nt	nt	nt
O=C(CNC(=O)c1ccccc1Cl)Nc1ccc(F)cc1	i	i	7.0	i	i	i	i
COC(=O)C(CC(C)C)N(Cc1ccc(Br)cc1)S(=O)(=O)CCl (stereo not drawn)	i	nt	nt	nt	nt	nt	nt
COc1ccc(CCNS(=O)(=O)CCNC(=O)c2ccc3c(c2)OCO3)cc1	i	i	i	i	i	i	nt
COc1ccc(-c2cc(NC(=O)Cc3c(C)[nH]c4ccccc34)ccc2Nc2cccnc2)cc1F	i	nt	nt	nt	nt	nt	nt
CC(NS(=O)(=O)c1ccc(OCC(=O)N2CCOCC2)cc1)c1ccccc1 (stereo not drawn)	i	i	i	i	i	i	nt
